# Results: ChEMBL document CHEMBL1122391, “2-benzazepines. 6. Synthesis and pharmacological properties of the metabolites of 9-chloro-7-(2-chlorophenyl)-5H-pyrimido[5,4-d] [2]benzazepine” (J Med Chem, 1983)
# Legend:
# Mus musculus [1] = species: Mus musculus; assay: Effective dose required for […] in mice in rotarod test; format: functional
# Mus musculus [2] = assay: Effective dose required to prevent convulsions in mice after iv administration of 70 mg/kg of metrazole compound in antipentylene tetrazole test; format: functional
# How it was run: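 Male CF-1 mice, 50–54 days old, tested by a modified Everett–Richards method. Metrazole 70 mg/kg is given iv, and convulsions are scored.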
# [3] = target: GABA-A receptor; anion channel; assay: Displacement of [3H]diazepam binding in rat brain membranes; format: cell membranes
SMILES,ED50 (Mus musculus [1]),ED50 (Mus musculus [2]),IC50 [3]
Clc1ccc2c(c1)C(c1ccccc1Cl)=NCc1cncnc1-2,1.4 mg/kg,0.59 mg/kg,1.7 nM
OC1N=C(c2ccccc2Cl)c2cc(Cl)ccc2-c2ncncc21 (centres undefined),4.8 mg/kg,0.74 mg/kg,6.4 nM
Oc1ccc(C2=NCc3cncnc3-c3ccc(Cl)cc32)c(Cl)c1,> 1000 mg/kg,> 100 mg/kg,100 nM
[O-][n+]1cnc2c(c1)CN=C(c1ccccc1Cl)c1cc(Cl)ccc1-2,4.9 mg/kg,0.65 mg/kg,1.25 nM
CN1C(=O)CN=C(c2ccccc2)c2cc(Cl)ccc21 [DIAZEPAM],2.6 mg/kg,1.4 mg/kg,
